Results published in ChEMBL document CHEMBL1641433, “Replacement of the double bond of antitubulin chalcones with triazoles and tetrazoles: Synthesis and biological evaluation” (Bioorg Med Chem Lett, 2011).
Activity calls are given as the source filed them. The rule behind the calls is not given here.

How the values were obtained:
SH-SY5Y [1] = assay: Cell cycle arrest in human SH-SY5Y cells assessed as accumulation at S phase at 2 times IC50 concentration after 16 hrs by FACS analysis (reference value: 36 +/- 4%); type: functional
SH-SY5Y [2] = assay: Cytotoxicity against human SH-SY5Y cells after 48 hrs by MTT assay; type: functional, cell-based
Outline: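 SH-SY5Y neuroblastoma cells treated 48 h across a dose range. Viability/proliferation read by MTT. IC50 taken from dose–response curves, mean ± SEM of at least eight determinations from two separate experiments.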

SH-SY5Y [3] = assay: Cytotoxicity against human SH-SY5Y cells assessed as cell viability at 10 uM after 48 hrs by MTT assay relative to control; type: functional; details: for viability at 10 µM: read-out: Activity
Outline: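 Single-concentration screen: SH-SY5Y cells given 10 µM compound for 48 h. Viability read by MTT and expressed as % of untreated control. Mean ± SEM of three replicates.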

SH-SY5Y [4] = assay: Cell cycle arrest in human SH-SY5Y cells assessed as accumulation at G2/M phase at 2 times IC50 concentration after 16 hrs by FACS analysis (reference value: 15 +/- 4.8%); type: functional
[5] = Inhibition of tubulin polymerization
SH-SY5Y [6] = assay: Cell cycle arrest in human SH-SY5Y cells assessed as accumulation at G0/G1 phase at 2 times IC50 concentration after 16 hrs by FACS analysis (reference value: 49 +/- 5.5%); type: functional

## COc1ccc(/C=C/C(=O)c2cc(OC)c(OC)c(OC)c2)cc1O
SH-SY5Y [1]
  Activity: 48%
SH-SY5Y [2]
  IC50: 50 nM
SH-SY5Y [3]
  viability at 10 µM: 17%
SH-SY5Y [4]
  Activity: 30%
[5]
  IC50: 1000 nM
SH-SY5Y [6]
  Activity: 23%

## COc1cccc(-n2cc(C(=O)c3cc(OC)c(OC)c(OC)c3)nn2)c1
SH-SY5Y [3]
  Activity: inactive

## COc1ccc(C(=O)C#Cc2cc(OC)c(OC)c(OC)c2)cc1
SH-SY5Y [1]
  Activity: 18%
SH-SY5Y [3]
  viability at 10 µM: 20.4%
SH-SY5Y [4]
  Activity: 8%
SH-SY5Y [6]
  Activity: 76%

## COc1cc(C(=O)c2cn(-c3cnc4ccccc4c3)nn2)cc(OC)c1OC
SH-SY5Y [3]
  Activity: inactive

## COc1ccc(-c2[nH]nnc2C(=O)c2cc(OC)c(OC)c(OC)c2)cc1
SH-SY5Y [3]
  viability at 10 µM: > 70%

## COc1ccc(C(=O)c2nn[nH]c2-c2cc(OC)c(OC)c(OC)c2)cc1
SH-SY5Y [3]
  viability at 10 µM: > 70%

## COc1cc(C(=O)c2cn(-c3ccc(OC(F)(F)F)cc3)nn2)cc(OC)c1OC
SH-SY5Y [3]
  Activity: inactive

## COc1cc(C(=O)c2cn(-c3ccc4ccccc4c3)nn2)cc(OC)c1OC
SH-SY5Y [3]
  Activity: inactive

## COc1cc(-n2cc(C(=O)c3cc(OC)c(OC)c(OC)c3)nn2)ccc1O
SH-SY5Y [3]
  Activity: inactive

## COc1ccc(-n2cc(C(=O)c3cc(OC)c(OC)c(OC)c3)nn2)c(OC)c1
SH-SY5Y [3]
  Activity: inactive

## COc1cc(C(=O)c2cn(-c3cc(OC)c(OC)c(OC)c3)nn2)cc(OC)c1OC
SH-SY5Y [3]
  Activity: inactive

## COc1ccc(/C=C(\C)C(=O)c2cc(OC)c(OC)c(OC)c2)cc1O
SH-SY5Y [2]
  IC50: 0.21 nM
[5]
  IC50: 1800 nM

## COc1ccc(-n2cc(C(=O)c3cc(OC)c(OC)c(OC)c3)nn2)cc1O
SH-SY5Y [3]
  Activity: inactive

## COc1ccc(-n2cc(C(=O)c3cc(OC)c(OC)c(OC)c3)nn2)cc1F
SH-SY5Y [3]
  Activity: inactive

## COc1cccc(-n2cc(C(=O)c3cc(OC)c(OC)c(OC)c3)nn2)c1O
SH-SY5Y [3]
  Activity: inactive

## COc1cc(OC(F)(F)F)cc(-n2cc(C(=O)c3cc(OC)c(OC)c(OC)c3)nn2)c1
SH-SY5Y [3]
  Activity: inactive

## COc1cc(C(=O)c2cn(-c3ccc4c(c3)OCO4)nn2)cc(OC)c1OC
SH-SY5Y [3]
  Activity: inactive

## COc1cc(OC)cc(-n2cc(C(=O)c3cc(OC)c(OC)c(OC)c3)nn2)c1
SH-SY5Y [3]
  Activity: inactive

## COc1ccc(-n2nnnc2C(=O)c2cc(OC)c(OC)c(OC)c2)cc1O
SH-SY5Y [1]
  Activity: 30%
SH-SY5Y [3]
  viability at 10 µM: 51.6%
SH-SY5Y [4]
  Activity: 29%
SH-SY5Y [6]
  Activity: 41%

## COc1ccc(C#CC(=O)c2cc(OC)c(OC)c(OC)c2)cc1
SH-SY5Y [1]
  Activity: 16%
SH-SY5Y [3]
  viability at 10 µM: 27.7%
SH-SY5Y [4]
  Activity: 6%
SH-SY5Y [6]
  Activity: 79%

## COc1cc(C(=O)c2cn(-c3cccc4ccccc34)nn2)cc(OC)c1OC
SH-SY5Y [3]
  Activity: inactive

## COc1ccc(-n2cc(C(=O)c3cc(OC)c(OC)c(OC)c3)nn2)cc1[N+](=O)[O-]
SH-SY5Y [3]
  Activity: inactive

## COc1ccccc1-n1cc(C(=O)c2cc(OC)c(OC)c(OC)c2)nn1
SH-SY5Y [3]
  Activity: inactive

## COc1ccc(-n2cc(C(=O)c3cc(OC)c(OC)c(OC)c3)nn2)cc1OC
SH-SY5Y [3]
  Activity: inactive

## COc1ccc(-n2cc(C(=O)c3cc(OC)c(OC)c(OC)c3)nn2)cc1
SH-SY5Y [3]
  Activity: inactive
